A selection: hits, their analogues and other compounds. The true share with any hit is near 1.7%.
HNF4A DNA FP: change in binding of human HNF4 alpha to DNA; P41235; HNF4a-FITC DNA binding, fluorescence polarization, 1 h; activity change, % at 10 µM; 360,000 tested, 0.3% active; AID 1224865; in the data active = activity change above about 30%, passing the limit was not always enough
Target sequence (P41235 whole entry, looked up): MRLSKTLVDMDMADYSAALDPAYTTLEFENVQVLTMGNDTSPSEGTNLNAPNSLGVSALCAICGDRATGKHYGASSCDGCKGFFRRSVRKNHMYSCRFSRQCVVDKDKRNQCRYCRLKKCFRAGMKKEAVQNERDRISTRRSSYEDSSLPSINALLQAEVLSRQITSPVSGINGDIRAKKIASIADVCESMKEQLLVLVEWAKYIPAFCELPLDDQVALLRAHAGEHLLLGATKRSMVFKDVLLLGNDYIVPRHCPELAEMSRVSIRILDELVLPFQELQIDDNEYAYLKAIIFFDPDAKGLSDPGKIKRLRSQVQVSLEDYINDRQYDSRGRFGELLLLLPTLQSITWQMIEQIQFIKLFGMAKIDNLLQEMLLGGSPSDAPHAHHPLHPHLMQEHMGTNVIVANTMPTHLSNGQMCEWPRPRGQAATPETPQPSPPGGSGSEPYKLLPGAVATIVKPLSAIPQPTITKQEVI
IDE inh: inhibits human insulin-degrading enzyme in HEK cells; FAbetaB cleavage, fluorescence polarization; inhibition, % at 5.59 µM; 320,000 tested, 0.41% active;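 active = percent inhibition above the average of all tested compounds plus 3 SD, set per screening campaign, cut at about 16% in these data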;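 also: IDE supplied by intact live HEK cells; FP after avidin binding of uncleaved biotin substrate so inhibition keeps polarization high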
CSN inh: inhibitors of human CSN-mediated cullin deneddylation. AID 651999. Purified CSN, SCF-Nedd8-OG deneddylation, fluorescence polarization. inhibition, % at 12.5 µM. 360,000 tested, 0.38% active. Q92905;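 active = pattern-corrected inhibition above about 35%, with an unprinted fluorescence ratio check between 0.5 and 1.5, limit read from the data, passing the limit was not always enough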
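Test system: Human Csn5 produced in HEK293T cells | Compound: 12.5 µM single point | Times: 90 min, room temperature | Signal: Fluorescence polarization readout | Read-out basis: % inhibition of substrate cleavage by Csn5 | Controls: no-enzyme wells high, enzyme-with-substrate wells low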
TPT1 inh: inhibitors of Candida albicans tRNA 2'-phosphotransferase TPT1. recombinant caTPT1, FP RNA substrate dephosphorylation. inhibition, % at 5 µM. 300,000 tested, 0.81% active. AID 1962;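 active = inhibition above the mean of all tested compounds plus 3 SD, set per screening campaign, cut at about 24% in these data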
Rpn11 inh: Rpn11 (human) deubiquitinase inhibition; O00487; human 26S proteasome, Ub4-pepOG fluorescence polarization; 20S core pre-blocked with epoxomicin; inhibition, % at 20 µM; 360,000 tested, 0.59% active; AID 588493;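 active = inhibition at 20 µM, scaled to each plate's controls, above about 33%, limit read from the data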
IDE cell activ: activators of human insulin-degrading enzyme in cells; P14735; HEK cells, FAbeta-B cleavage, fluorescence polarization; 0% vehicle, 100% cell-free pure enzyme wells; activation, % at 5.96 µM; 340,000 tested, 0.073% active; AID 493087;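 active = activation above the mean of all tested compounds plus 3 SD, set per screening campaign, cut at about 17% in these data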
IDE cell inh cf: confirmation of human insulin-degrading enzyme inhibitors in cells | shares compounds with IDE inh | HEK cells, FAbetaB cleavage, fluorescence polarization | inhibition, % at 5.59 µM | 1,200 tested, 51% active;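 active = mean inhibition across triplicate wells above the cutoff set by the earlier primary insulin-degrading enzyme screen, cut at about 16% in these data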
HEK293 tox: HEK cell cytotoxicity, counter-screen for IDE inhibitors; shares compounds with IDE inh; HEK293 cytotoxicity, ATP luminescence; inhibition, % at 5.59 µM; 1,200 tested, 28% active; AID 449730; in the data active = inhibition above about 22%
Large screens that a line does not name were inactive (follow-up assays come after a bar, where shown).

COc1cccc(NC(=O)N2CCN(c3cccc(C)c3C)CC2)c1	IDE inh 16 | IDE cell inh cf inactive | HEK293 tox inactive
O=C1c2cccc3c(N4CCCCC4)ccc(c23)C(=O)N1c1ccccn1	IDE inh 75 | IDE cell inh cf 109 | HEK293 tox inactive
CCc1cc(C(=O)NNC(=S)NC(C)c2ccccc2)cs1 (stereo not given)	IDE inh 18.7 | IDE cell inh cf inactive | HEK293 tox inactive
CC(C)(C)S(=O)N1Cc2cc(CO)ccc2[C@H]1CCO (stereo not given in full)	none (no result: IDE inh, TPT1 inh, IDE cell activ)
CCN1/C(=C\C(=S)Nc2ccccc2)Sc2ccccc21	IDE inh 21 | IDE cell inh cf inactive | HEK293 tox inactive
CC(=O)Nc1sc2c(c1-c1nc3ccccc3s1)CN(C(C)C)CC2	IDE inh 30 (not shown: TPT1 inh, Rpn11 inh) | IDE cell inh cf inactive | HEK293 tox 95
Cc1occc1C(=O)N/N=C/c1ccc(-c2ccccc2)cc1	IDE inh 16.2 | IDE cell inh cf inactive | HEK293 tox 65.0
Cc1ccc(C(=O)Nc2nnc(COCCO)s2)cc1	none (no result: IDE inh, TPT1 inh, IDE cell activ)
Cc1ccc(S(=O)(=O)CC(=O)N2CCN(c3ccc([N+](=O)[O-])cc3)CC2)cc1	IDE inh 19.0 (no result: TPT1 inh) | IDE cell inh cf inactive | HEK293 tox 23.2
COc1ccc([C@H]2C[C@H](O)[C@@H](n3cc(C4CC4)nn3)CN2C(=O)C2CCCCC2)cc1	none (no result: IDE inh, TPT1 inh, IDE cell activ)
C[C@H](NC(=O)C[C@@H]1CC[C@H]2[C@@H](COC[C@H](O)CN2Cc2ccc(C(F)(F)F)cc2)O1)c1ccccc1	none (no result: IDE inh, TPT1 inh, Rpn11 inh, IDE cell activ)
CC(=O)Nc1cccc2c1C(=O)N(c1ccccc1C)C2=O	none
O=S(=O)(c1cccc(NC(=S)N2CCN(c3ccccc3)CC2)c1)C(F)F	IDE inh 19 | IDE cell inh cf inactive | HEK293 tox inactive
Cc1ccccc1N1C(=O)c2cccc3c(N(C)CCO)ccc(c23)C1=O	IDE inh 47 | IDE cell inh cf 68 | HEK293 tox inactive
CCNC(=O)C1(C)CCCN(C(=O)c2cc(-c3ccccc3)cs2)C1 (stereo not given)	none (no result: IDE inh, TPT1 inh, IDE cell activ)
Cc1nc2ccc(NC(=S)NC3CCCCC3)cc2nc1C	IDE inh 21 | IDE cell inh cf inactive | HEK293 tox inactive
Cc1ccc(-c2nc3ccccc3[nH]2)cc1NC(=S)NC(=O)c1ccccc1Br	IDE inh 18 | IDE cell inh cf inactive | HEK293 tox 31
N#C/C(C(=O)Nc1ccc(Cl)cc1)=C(/S)Nc1ccccc1	IDE inh 45.5 | IDE cell inh cf inactive | HEK293 tox 24.1
CN(C)S(=O)(=O)c1cccc(NC(=O)CCc2nc3sc4c(c3c(=O)[nH]2)CCCC4)c1	IDE inh 22 (no result: TPT1 inh) | IDE cell inh cf inactive | HEK293 tox 25
Cc1ccccc1Oc1ccc2c(c1)[C@@H]1C[C@H](N(C)C(=O)c3ccco3)[C@H]([C@H](C)O)C(=O)N1CC2	none (no result: IDE inh, TPT1 inh, IDE cell activ)
COc1ccc(CCNC(=O)c2ccc(Cl)c(S(=O)(=O)N(C)c3ccccc3)c2)cc1	IDE inh 17.8 | IDE cell inh cf inactive | HEK293 tox 34.5
CCNC(=O)C1CC(=O)N(c2ccc(OCC)cc2)C1 (stereo not given)	none
CCOC(=O)C1=C(C)NC(SCC(=O)OC)=C(C#N)C1c1ccc(C(=O)OC)cc1 (stereo not given)	none
Nc1[nH]c(C(=O)c2ccccc2)c(-c2ccc(Cl)cc2Cl)c1C(=O)c1ccc(Br)cc1	none (no result: IDE inh, TPT1 inh, Rpn11 inh, IDE cell activ)
CCOC(=O)C1=CCN(S(=O)(=O)c2ccc(Br)cc2)C1c1cccc(C)c1 (stereo not given)	none (no result: IDE inh, TPT1 inh, IDE cell activ)
Cc1ccccc1S(=O)(=O)NC(=O)C1(C)CCN1C(=O)CC(c1ccccc1)c1ccccc1 (stereo not given)	none (no result: IDE inh, TPT1 inh, IDE cell activ)
CC1(C)C(=O)CC[C@@]2(C)[C@H]1CC[C@@]1(C)CC3=C(CC[C@@H]12)[C@@]1(C)CCC(=O)C(C)(C)[C@@H]1CC3	none (no result: HNF4A DNA FP, CSN inh, Rpn11 inh, IDE cell activ)
CCOC(=O)CC(=O)CSc1nc2sc(C)cc2c(=O)n1Cc1ccco1	none
COc1ccc(Br)cc1CN(C)C(=O)c1ccccc1SCC(=O)N1CCCC1	none (no result: IDE inh, TPT1 inh)
O=C(C1=C(O)C(=O)N(c2ncccn2)C1c1ccc(Cl)cc1)c1ccco1 (stereo not given)	none
CCOC(=O)/C=c1\s/c(=C(\C#N)C(N)=O)n(-c2ccccc2)c1=O	none

Assay outcomes deposited in PubChem by several laboratories.
